The source made the active and inactive calls. No cut-off for these calls is given here.
How the values were obtained:
[1] = biological target: CDK9/cyclin T1 (Homo sapiens, UniProt P50750); assay: Inhibition of recombinant human full length CDK9/Cyclin T1 using KTFCGTPEYLAPEVRREPRILSEEEQEMFRDFDYIADWC as substrate incubated for 40 mins in presence of [gamma-33P]-ATP by scintillation counting method; type: protein-complex assay
In short: (§1)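 Radiometric kinase assay with ATP at each kinase's Km(app). IC50 values come from 10-point dose-response curves, and apparent Ki is calculated from IC50 and the kinase's Km(ATP).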

[2] = biological target: Vascular endothelial growth factor receptor 2 (Homo sapiens) (UniProt P35968); assay: Inhibition of recombinant human KDR 790 to end residues ) using myelin basic protein as substrate incubated for 40 mins by scintillation counting method
Sequence of Vascular endothelial growth factor receptor 2 (Homo sapiens) (P35968 whole entry): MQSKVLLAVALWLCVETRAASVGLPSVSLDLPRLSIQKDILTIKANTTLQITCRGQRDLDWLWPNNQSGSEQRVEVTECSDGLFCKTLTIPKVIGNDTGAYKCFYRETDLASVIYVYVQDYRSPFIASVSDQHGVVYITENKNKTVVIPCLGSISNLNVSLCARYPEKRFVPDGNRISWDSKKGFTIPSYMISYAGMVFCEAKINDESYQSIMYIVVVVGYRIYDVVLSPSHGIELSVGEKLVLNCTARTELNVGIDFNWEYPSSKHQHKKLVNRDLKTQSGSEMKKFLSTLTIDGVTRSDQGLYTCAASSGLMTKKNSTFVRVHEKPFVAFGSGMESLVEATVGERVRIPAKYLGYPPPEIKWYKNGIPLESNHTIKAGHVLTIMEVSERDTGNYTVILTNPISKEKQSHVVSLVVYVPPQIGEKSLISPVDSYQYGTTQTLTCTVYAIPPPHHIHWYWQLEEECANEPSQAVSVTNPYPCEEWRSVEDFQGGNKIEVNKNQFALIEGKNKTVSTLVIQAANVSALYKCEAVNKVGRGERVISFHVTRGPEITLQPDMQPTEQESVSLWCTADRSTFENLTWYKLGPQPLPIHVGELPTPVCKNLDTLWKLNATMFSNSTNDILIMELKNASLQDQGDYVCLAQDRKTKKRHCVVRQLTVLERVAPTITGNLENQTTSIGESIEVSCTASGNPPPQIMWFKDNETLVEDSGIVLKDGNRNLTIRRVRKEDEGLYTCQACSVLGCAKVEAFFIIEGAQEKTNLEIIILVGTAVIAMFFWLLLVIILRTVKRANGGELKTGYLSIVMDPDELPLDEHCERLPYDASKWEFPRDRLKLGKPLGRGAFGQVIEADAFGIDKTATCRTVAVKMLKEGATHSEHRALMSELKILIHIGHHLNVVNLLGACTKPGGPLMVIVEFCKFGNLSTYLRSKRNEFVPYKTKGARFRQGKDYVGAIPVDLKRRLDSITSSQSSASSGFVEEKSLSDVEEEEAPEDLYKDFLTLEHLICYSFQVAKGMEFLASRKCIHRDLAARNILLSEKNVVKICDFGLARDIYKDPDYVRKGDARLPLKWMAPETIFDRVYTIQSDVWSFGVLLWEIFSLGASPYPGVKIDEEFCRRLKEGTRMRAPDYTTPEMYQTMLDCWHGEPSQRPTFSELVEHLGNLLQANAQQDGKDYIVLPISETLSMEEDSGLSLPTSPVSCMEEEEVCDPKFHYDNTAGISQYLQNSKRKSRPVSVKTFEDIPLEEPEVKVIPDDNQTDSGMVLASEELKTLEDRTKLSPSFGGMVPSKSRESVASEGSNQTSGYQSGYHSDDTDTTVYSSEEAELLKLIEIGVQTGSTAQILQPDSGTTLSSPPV
In short: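 The 60-kinase diversity panel was run as a radiometric assay with ATP at each kinase's Km(app). Compound was tested at one fixed concentration across all kinases.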

[3] = tested on: HCT-116; assay: Growth inhibition of human HCT-116 cells after 48 hrs by MTT assay; type: functional
[4] = biological target: Cyclin-dependent kinase 1/cyclin B1 (Homo sapiens, UniProt P06493); assay: Inhibition of recombinant human full length CDK1/Cyclin B using histone H1 as substrate incubated for 40 mins in presence of [gamma-33P]-ATP by scintillation counting method; type: protein-complex assay; in short: as §1
Sequence of Cyclin-dependent kinase 1/cyclin B1 (P06493 whole entry): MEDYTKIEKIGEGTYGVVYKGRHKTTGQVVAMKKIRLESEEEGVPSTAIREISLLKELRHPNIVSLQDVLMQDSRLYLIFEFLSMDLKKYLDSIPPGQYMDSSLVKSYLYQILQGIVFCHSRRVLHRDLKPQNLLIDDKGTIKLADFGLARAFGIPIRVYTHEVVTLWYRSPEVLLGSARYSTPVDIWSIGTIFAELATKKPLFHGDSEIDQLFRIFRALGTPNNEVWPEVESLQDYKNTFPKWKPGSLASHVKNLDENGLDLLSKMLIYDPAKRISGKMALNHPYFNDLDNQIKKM
Sequence of Cyclin-dependent kinase 1/cyclin B1 (P14635 whole entry, further chain): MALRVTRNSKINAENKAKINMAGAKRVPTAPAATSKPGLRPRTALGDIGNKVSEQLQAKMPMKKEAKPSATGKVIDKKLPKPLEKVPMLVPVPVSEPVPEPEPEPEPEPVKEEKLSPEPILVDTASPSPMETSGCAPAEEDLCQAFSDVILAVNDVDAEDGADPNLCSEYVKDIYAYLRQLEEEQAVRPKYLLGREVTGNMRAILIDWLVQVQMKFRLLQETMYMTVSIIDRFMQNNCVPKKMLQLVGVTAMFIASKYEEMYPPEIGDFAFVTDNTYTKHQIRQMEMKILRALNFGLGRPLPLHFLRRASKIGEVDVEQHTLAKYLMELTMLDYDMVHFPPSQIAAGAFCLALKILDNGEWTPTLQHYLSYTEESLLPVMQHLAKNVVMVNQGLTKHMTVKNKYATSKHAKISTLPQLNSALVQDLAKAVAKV

[5] = tested on: MDA-MB-468; assay: Growth inhibition of human MDA-MB-468 cells after 48 hrs by MTT assay; type: functional
[6] = tested on: A549; assay: Growth inhibition of human A549 cells after 48 hrs by MTT assay; type: functional
[7] = tested on: A2780; assay: Induction of apoptosis in human A2780 cells assessed as late apoptotic cells at 2 uM after 24 hrs by Annexin V-FITC/PI staining based flow cytometric analysis (reference value: 2.8%); type: functional
In short: (§2)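 A2780 cells cultured 24 h in medium alone or with varying inhibitor concentrations, then stained with FITC-annexin V/PI per kit protocol and analysed by flow cytometry. Run in triplicate and repeated at least twice; significance by one-way ANOVA, p < 0.01.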

[8] = tested on: A2780; assay: Induction of apoptosis in human A2780 cells assessed as viable cells at 5 uM after 24 hrs by Annexin V-FITC/PI staining based flow cytometric analysis (reference value: 92%); type: functional; conditions: read-out: Activity; in short: as §2
[9] = tested on: A2780; assay: Induction of cell cycle arrest in human A2780 cells assessed as accumulation at pre-G1 phase at 0.5 uM after 24 hrs by propidium iodide staining based flow cytometric analysis (reference value: 1.2%); type: functional
[10] = tested on: A2780; assay: Induction of cell cycle arrest in human A2780 cells assessed as accumulation at G2/M phase at 0.5 uM after 24 hrs by propidium iodide staining based flow cytometric analysis (reference value: 21.6%); type: functional
In short: (§3)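 4 × 10⁵ A2780 cells cultured 24 h in medium alone or with varying inhibitor concentrations, harvested into hypotonic fluorochrome solution (0.1% sodium citrate, 0.1% Triton X-100, propidium iodide, 100 ug/ml RNase A), and DNA content analysed by flow cytometry. Representative of three independent experiments.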

[11] = tested on: A2780; assay: Induction of cell cycle arrest in human A2780 cells assessed as accumulation at S phase at 1 uM after 24 hrs by propidium iodide staining based flow cytometric analysis (reference value: 20%); type: functional; in short: as §3
[12] = tested on: A2780; assay: Induction of apoptosis in human A2780 cells assessed as increase in p53 protein expression at 0.5 to 5 uM after 24 hrs by Western blot analysis; type: functional, cell-based; conditions: dose 0.5-5 µM
In short: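 A2780 cells treated for 24 h over a concentration series, then lysates analysed by Western blotting.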

[13] = tested on: HCT-116; assay: Induction of apoptosis in human HCT-116 cells assessed as increase in cleaved-PARP protein expression at 0.5 to 5 uM after 24 hrs by Western blot analysis; type: functional, cell-based; conditions: dose 0.5-5 µM
[14] = tested on: HCT-116; assay: Induction of apoptosis in human HCT-116 cells assessed as increase in p21 protein expression at 0.5 to 5 uM after 24 hrs by Western blot analysis; type: functional, cell-based; conditions: dose 0.5-5 µM

Sequence of CDK9/cyclin T1 (O60563 whole entry): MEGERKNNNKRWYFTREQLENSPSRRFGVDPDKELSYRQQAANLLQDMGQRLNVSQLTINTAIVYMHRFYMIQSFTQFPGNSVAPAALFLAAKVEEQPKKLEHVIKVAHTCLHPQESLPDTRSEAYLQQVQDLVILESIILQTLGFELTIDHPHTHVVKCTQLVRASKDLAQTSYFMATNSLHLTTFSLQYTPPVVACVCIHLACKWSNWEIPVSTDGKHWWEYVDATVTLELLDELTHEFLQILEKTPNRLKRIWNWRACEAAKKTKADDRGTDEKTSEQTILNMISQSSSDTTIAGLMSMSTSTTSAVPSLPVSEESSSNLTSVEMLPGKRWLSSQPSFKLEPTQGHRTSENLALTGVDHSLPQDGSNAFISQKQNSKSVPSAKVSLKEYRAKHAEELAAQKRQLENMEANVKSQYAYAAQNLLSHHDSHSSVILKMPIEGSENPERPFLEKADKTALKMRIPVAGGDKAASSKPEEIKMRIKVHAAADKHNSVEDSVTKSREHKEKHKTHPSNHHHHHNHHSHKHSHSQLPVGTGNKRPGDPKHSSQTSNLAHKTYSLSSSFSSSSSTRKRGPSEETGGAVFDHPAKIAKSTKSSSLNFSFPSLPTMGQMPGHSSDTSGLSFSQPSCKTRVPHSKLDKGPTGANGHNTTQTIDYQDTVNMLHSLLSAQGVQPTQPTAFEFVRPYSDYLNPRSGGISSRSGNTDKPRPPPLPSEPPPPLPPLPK
Sequence of CDK9/cyclin T1 (P50750 whole entry): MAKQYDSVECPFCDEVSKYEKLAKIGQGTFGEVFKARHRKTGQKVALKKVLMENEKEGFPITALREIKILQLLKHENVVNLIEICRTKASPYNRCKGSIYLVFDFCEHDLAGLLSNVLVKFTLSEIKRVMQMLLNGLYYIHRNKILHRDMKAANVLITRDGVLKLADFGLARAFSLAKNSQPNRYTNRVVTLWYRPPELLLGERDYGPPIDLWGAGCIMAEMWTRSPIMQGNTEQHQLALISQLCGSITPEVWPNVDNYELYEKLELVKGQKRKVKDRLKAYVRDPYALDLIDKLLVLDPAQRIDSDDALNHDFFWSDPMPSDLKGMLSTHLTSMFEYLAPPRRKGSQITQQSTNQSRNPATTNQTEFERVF

- Ki [1]: 10 nM
- inhibition [2]: Active
- GI50 [3]: 1070 nM
- Ki [4]: 1170 nM
- GI50 [5]: 1460 nM
- GI50 [6]: 1540 nM
SMILES: CNc1nc(C)c(-c2nc(Nc3cccc(N4CCN5CCC4CC5)c3)ncc2C)s1
- Activity [7]: 15.5%
- viability at 5 µM [8]: 22.6%
- Activity [9]: 2%
- Activity [10]: 22.2%
- Activity [11]: 7.6%
- Activity [12]: Active
- Activity [13]: Active
- Activity [14]: Active
